Experimental data from different studies.
Protocols differ between the studies behind these lines.
SPHK2: Sphingosine kinase 2 (SPHK2, Homo sapiens, UniProt Q9NRA0)
SIRT1: NAD-dependent protein deacetylase sirtuin-1 (SIRT1, Homo sapiens, UniProt Q96EB6)
SLC7A5: Large neutral amino acids transporter small subunit 1 (SLC7A5, Homo sapiens, UniProt Q01650)
Adra1b: Alpha-1B adrenergic receptor (Adra1b, Rattus norvegicus, UniProt P15823)
XDH: Xanthine dehydrogenase/oxidase (XDH, Bos taurus, UniProt P80457)
STAT5B SH2: Signal transducer and activator of transcription 5B, SH2 (STAT5B, Homo sapiens, UniProt P51692)

SMILES	target	test	conditions	inhibition [%]
CC(C)CCn1c(SCC(=O)Nc2ccccc2C(F)(F)F)nc2nccnc2c1=O	Phosphatidylinositol 4-kinase beta (PI4KB, Homo sapiens, UniProt Q9UBF8)	enzyme activity, inhibitor	10 µM	< 20
N=C(N)N1CCC[C@H]1c1nc(-c2ccc(CCc3ccc(C(F)(F)F)cc3)c(C(F)(F)F)c2)no1	SPHK2	enzyme activity, inhibitor, radiometric	0.3 µM	59
CCOCCOCCOCCNC(=S)NCCCC[C@H](NS(C)(=O)=O)C(=O)N[C@H](C)C(=O)N[C@@H](CCCNC(=N)N)C(N)=O	SIRT1	enzyme activity, inhibitor	100 µM	16
CCCCNC(=S)NCCCC[C@H](NS(=O)(=O)c1cccc(F)c1)C(=O)N[C@@H](Cc1c[nH]c2ccccc12)C(=O)NC1CCC1	SIRT1	enzyme activity, inhibitor	1 µM	> 95
NC(COC(=O)c1ccccc1)C(=O)O (stereo not drawn)	SLC7A5	transporter uptake, inhibitor, radiometric	200 µM	16
Cc1ccc(S(=O)(=O)n2cc(CCC3CC(=O)c4cc(Cl)cc(Br)c4O3)c3ccccc32)cc1 (stereo not drawn)	SIRT1	enzyme activity, inhibitor, fluorescence	200 µM	23
N[C@@H](Cc1cccc(C(=O)Oc2ccccc2)c1)C(=O)O	SLC7A5	transporter uptake, inhibitor, radiometric	200 µM	85
CS(=O)(=O)Nc1cccc(-c2csc(NC(=O)CSc3nc4nccnc4c(=O)n3CCc3ccccc3)n2)c1	SPHK2	enzyme activity, inhibitor	10 µM	-12
CCCCCCCCCCCCCC(=O)NNCCC[C@H](NC(=O)OCc1ccccc1)C(=O)N[C@@H](Cc1c[nH]c2ccccc12)C(=O)NC(C)C	SIRT1	enzyme activity, inhibitor	100 µM	10
Ic1cccc2cnccc12	Adra1b	ligand displacement, radioligand	10 µM	7
O=C(Nc1ccc(S(=O)(=O)N2CCC(Cl)CC2)cc1)c1ccc([N+](=O)[O-])o1	Adra1b	ligand displacement, radioligand	10 µM	13
CCCCCCCCCCCCNC(=S)NCCCC[C@H](NC(=O)OCc1ccccc1)C(=O)N[C@@H](Cc1c[nH]c2ccccc12)C(=O)N[C@@H](CCC(=O)O)C(N)=O	SIRT1	enzyme activity, inhibitor	1 µM	28
OCCc1ccc(O)cc1	XDH	enzyme activity, inhibitor, absorbance	200 µg/mL	21.2
CCCCCC1CC(=O)c2cc([N+](=O)[O-])ccc2O1 (stereo not drawn)	SIRT1	enzyme activity, inhibitor, fluorescence	200 µM	4.7
O=C(O)c1ccc(O)c(O)c1	XDH	enzyme activity, inhibitor, absorbance	200 µg/mL	20.8
CCCCCC1CC(=O)c2cc(OC)ccc2O1 (stereo not drawn)	SIRT1	enzyme activity, inhibitor, fluorescence	200 µM	10.3
[H]/N=C(\N)N1CCC[C@H]1c1nc(-c2ccc(OCCC=Cc3ccc(C(F)(F)F)cc3)c(C(F)(F)F)c2)no1	SPHK2	enzyme activity, inhibitor, radiometric	0.3 µM	68
CCCCCCCC1CC(=O)c2cc(Cl)cc(Br)c2O1 (stereo not drawn)	SIRT1	enzyme activity, inhibitor, fluorescence	200 µM	7.5
O=C1CC(CCNC(=S)NCCCC[C@H](NS(=O)(=O)c2cccc(F)c2)C(=O)N[C@@H](Cc2c[nH]c3ccccc23)C(=O)NC2CCC2)=NO1	SIRT1	enzyme activity, inhibitor	10 µM	22
CC(C)(C)c1ccc(CCc2ccc(-c3noc([C@@H]4CCCN4C(=N)N)n3)cc2C(F)(F)F)cc1	SPHK2	enzyme activity, inhibitor, radiometric	0.3 µM	71
Cn1c(CNC(=S)NCCCC[C@H](NS(=O)(=O)c2cccc(F)c2)C(=O)N[C@@H](Cc2c[nH]c3ccccc23)C(=O)NC2CCC2)n[nH]c1=S	SIRT1	enzyme activity, inhibitor	30 µM	89
O=C(O)c1ccc(O)cc1	XDH	enzyme activity, inhibitor, absorbance	200 µg/mL	17.9
CCCCCCCCCCCCCC(=O)NCCCC[C@H](NS(C)(=O)=O)C(=O)N[C@H](C)C(=O)N[C@@H](CCCNC(=N)N)C(N)=O	SIRT1	enzyme activity, inhibitor	10 µM	23
NC(CNC(=O)c1ccccc1)C(=O)O (stereo not drawn)	SLC7A5	transporter uptake, inhibitor, radiometric	200 µM	4.6

SMILES	target	test	conditions	inhibition [%]
CC(C)(C)C(=O)OCOP(=O)(Cc1ccccc1CP(=O)(OCOC(=O)C(C)(C)C)OCOC(=O)C(C)(C)C)OCOC(=O)C(C)(C)C	STAT5B SH2	ligand displacement, FP	100 µM	-1
CCCCCC1CC(=O)c2cc(C)cc(C)c2O1 (stereo not drawn)	SIRT1	enzyme activity, inhibitor, fluorescence	200 µM	3.2
COc1ccc(CCc2ccc(-c3noc([C@@H]4CCCN4C(=N)N)n3)cc2C(F)(F)F)cc1	SPHK2	enzyme activity, inhibitor, radiometric	0.3 µM	45
C[C@@H](NC(=O)[C@H](CCCCNC(=O)C(F)(F)F)NS(C)(=O)=O)C(=O)N[C@@H](CCCNC(=N)N)C(N)=O	SIRT1	enzyme activity, inhibitor	100 µM	14
O=C1C=C(c2ccc(O)c(O)c2)CO1	XDH	enzyme activity, inhibitor, absorbance	200 µg/mL	50
O=C(CSc1nc2nccnc2c(=O)n1CCc1ccccc1)Nc1ccccc1	SPHK2	enzyme activity, inhibitor	10 µM	< 20
CCCCCC1CC(=O)c2cc(Cl)ccc2O1 (stereo not drawn)	SIRT1	enzyme activity, inhibitor, fluorescence	200 µM	2.7
NC(CCNC(=O)c1ccccc1)C(=O)O (stereo not drawn)	SLC7A5	transporter uptake, inhibitor, radiometric	200 µM	8.6
N=C(N)N1CCC[C@H]1c1nc(-c2ccc(CCC3CCCCC3)c(C(F)(F)F)c2)no1	SPHK2	enzyme activity, inhibitor, radiometric	0.3 µM	71
CCCCCC1CC(=O)c2cccc(Br)c2O1 (stereo not drawn)	SIRT1	enzyme activity, inhibitor, fluorescence	200 µM	7.1
CCCCCCCCCCCCNC(=S)NCCCC[C@H](NC(=O)OCc1ccccc1)C(=O)N[C@@H](Cc1c[nH]c2ccccc12)C(=O)N[C@@H](CCCCNC(=N)N)C(N)=O	SIRT1	enzyme activity, inhibitor	1 µM	76
O=C(CO)c1ccc(O)c(O)c1	XDH	enzyme activity, inhibitor, absorbance	200 µg/mL	43.3
CN(C)C1CCN(CC#Cc2nn(C3CCCC3)c3nc(NCc4ccccc4)ncc23)C1 (stereo not drawn)	Protein kinase C theta type (PRKCQ, Homo sapiens, UniProt Q04759)	enzyme activity, inhibitor, FRET	10 µM	13
CCCc1ccc(CCc2ccc(-c3noc([C@@H]4CCCN4C(=N)N)n3)cc2C(F)(F)F)cc1	SPHK2	enzyme activity, inhibitor, radiometric	0.3 µM	65
Oc1ncnc2[nH]ncc12	XDH	enzyme activity, inhibitor, absorbance	25 µg/mL	97
NC(CCOC(=O)c1ccccc1)C(=O)O (stereo not drawn)	SLC7A5	transporter uptake, inhibitor, radiometric	200 µM	11
[H]/N=C(\N)N1CCC[C@H]1c1nc(-c2ccc(OCC=CCCCC)c(C(F)(F)F)c2)no1	SPHK2	enzyme activity, inhibitor, radiometric	0.3 µM	48
CCCCCCCCCCCCNC(=S)NCCCC[C@H](NC(=O)OCc1ccccc1)C(=O)N[C@@H](Cc1c[nH]c2ccccc12)C(=O)N[C@@H](CC(N)=O)C(N)=O	SIRT1	enzyme activity, inhibitor	10 µM	29
OCCc1ccc(O)c(O)c1	XDH	enzyme activity, inhibitor, absorbance	200 µg/mL	12.5
[H]/N=C(\N)N1CCC[C@H]1c1nc(-c2ccc(OCC=Cc3ccccc3C(F)(F)F)c(C(F)(F)F)c2)no1	SPHK2	enzyme activity, inhibitor, radiometric	0.3 µM	0
O=c1cc(-c2ccccc2)oc2c(Br)cc(Cl)cc12	SIRT1	enzyme activity, inhibitor, fluorescence	200 µM	3.1
O=Cc1c[nH]c2ccccc12	XDH	enzyme activity, inhibitor, absorbance	200 µg/mL	13.1
CCCCCCCCCCCCNC(=S)NCCCC[C@H](NC(=O)OCc1ccccc1)C(=O)N[C@@H](C)C(=O)N[C@@H](CCCNC(=N)N)C(N)=O	SIRT1	enzyme activity, inhibitor	1 µM	61
O=C(COc1ccc2cc(C(=O)Nc3ccccc3)ccc2c1)NCc1ccc(O)c(O)c1	STAT5B SH2	ligand displacement, FP	100 µM	-2
